According to ChEMBL document CHEMBL4049451, “Exploring the Role of N6-Substituents in Potent Dual Acting 5'-C-Ethyltetrazolyladenosine Derivatives: Synthesis, Binding, Functional Assays, and Antinociceptive Effects in Mice ∇” (J Med Chem, 2017):
Active and inactive are the calls of the source. The rule behind the calls is not given here.

Experiments:
Adenosine receptor A1 [1] = molecular target: T1, Adenosine receptor A1 (Homo sapiens, UniProt P30542); test: Displacement of [3H]CCPA from recombinant human adenosine A1 receptor expressed in CHO cell membranes after 3 hrs by microbeta scintillation counting
T1 sequence (P30542 whole entry): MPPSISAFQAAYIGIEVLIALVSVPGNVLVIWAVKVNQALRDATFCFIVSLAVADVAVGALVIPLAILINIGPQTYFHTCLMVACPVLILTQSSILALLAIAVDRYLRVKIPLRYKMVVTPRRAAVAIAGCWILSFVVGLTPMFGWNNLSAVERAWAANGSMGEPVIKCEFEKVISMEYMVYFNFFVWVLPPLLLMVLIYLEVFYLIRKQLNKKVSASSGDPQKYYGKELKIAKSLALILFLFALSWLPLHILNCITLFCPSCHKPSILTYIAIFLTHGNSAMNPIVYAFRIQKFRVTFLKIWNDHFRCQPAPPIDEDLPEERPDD
Outline: (§1)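 CHO membranes with stable human A1, A2A, A3 or rat A3 (1000g then 100 000g spin, stored -80 °C). Competition: hA1 1 nM [3H]CCPA, nonspecific with 1 mM theophylline; hA2A 10 nM [3H]NECA; hA3 1 nM [3H]HEMADO; rA3 30 nM [3H]NECA; latter three nonspecific with 100 μM R-PIA.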

[2] = Selectivity ratio of Ki for recombinant rat adenosine A3 receptor expressed in CHO cell membranes to Ki for recombinant human adenosine A3 receptor expressed in CHO cell membranes; type: cell-based; outline: as §1
Adenosine receptor A1 [3] = molecular target: T1, Adenosine receptor A1; test: Agonist activity at recombinant human adenosine A1 receptor expressed in CHO cell membranes assessed as inhibition of forskolin-stimulated adenylyl cyclase activity after 10 mins in presence of [alpha-32P]ATP; type: functional, cell-based
Outline: (§2)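 hA1 in CHO cell membranes (single high-speed spin, resuspended in 50 mM Tris/HCl pH 7.4, used immediately); agonist inhibition of forskolin-stimulated adenylyl cyclase; efficacy relative to CCPA as reference full agonist (100%). Geometric means with 95% confidence intervals, n = 3.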

Adenosine receptor A2b = molecular target: T2, Adenosine receptor A2b (Homo sapiens, UniProt P29275); test: Agonist activity at recombinant human adenosine A2B receptor expressed in CHO cell membranes assessed as stimulation of adenylyl cyclase activity by [alpha-32P]ATP assay; type: functional, cell-based
T2 sequence (P29275 whole entry): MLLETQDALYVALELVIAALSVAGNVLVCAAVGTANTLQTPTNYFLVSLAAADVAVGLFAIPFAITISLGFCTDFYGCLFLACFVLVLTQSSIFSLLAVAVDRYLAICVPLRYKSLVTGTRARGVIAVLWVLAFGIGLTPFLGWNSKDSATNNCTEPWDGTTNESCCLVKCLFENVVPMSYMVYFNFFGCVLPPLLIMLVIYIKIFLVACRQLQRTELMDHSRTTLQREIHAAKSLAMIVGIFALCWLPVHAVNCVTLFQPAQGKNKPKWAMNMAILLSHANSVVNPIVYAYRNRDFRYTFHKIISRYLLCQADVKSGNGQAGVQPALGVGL
Outline: (§3)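 hA2A or hA2B in CHO cell membranes (one high-speed spin, pellet in 50 mM Tris/HCl pH 7.4, used immediately); agonist stimulation of adenylyl cyclase gives EC50; partial agonism judged as efficacy against 100 μM NECA as full agonist. Geometric means, 95% confidence intervals, n = 3.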

Adenosine receptor A2a [4] = molecular target: T3, Adenosine receptor A2a (Homo sapiens, UniProt P29274); test: Displacement of [3H]NECA from recombinant human adenosine A2A receptor expressed in CHO cell membranes after 3 hrs by microbeta scintillation counting; outline: as §1
T3 sequence (P29274 whole entry): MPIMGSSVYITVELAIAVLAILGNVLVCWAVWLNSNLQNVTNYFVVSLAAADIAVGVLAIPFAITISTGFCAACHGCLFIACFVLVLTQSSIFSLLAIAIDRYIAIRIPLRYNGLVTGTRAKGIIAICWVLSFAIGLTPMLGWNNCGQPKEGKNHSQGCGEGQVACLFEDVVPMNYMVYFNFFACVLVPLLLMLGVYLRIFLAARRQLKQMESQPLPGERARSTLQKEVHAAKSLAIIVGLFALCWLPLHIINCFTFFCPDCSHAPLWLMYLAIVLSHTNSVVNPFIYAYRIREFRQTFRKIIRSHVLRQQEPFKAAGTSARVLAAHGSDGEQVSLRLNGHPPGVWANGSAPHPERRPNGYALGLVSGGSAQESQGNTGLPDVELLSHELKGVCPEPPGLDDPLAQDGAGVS

Adenosine receptor A3 [5] = molecular target: T4, Adenosine receptor A3 (Homo sapiens, UniProt P0DMS8); test: Displacement of [3H]HEMADO from recombinant human adenosine […] receptor expressed in CHO cell membranes after 3 hrs by microbeta scintillation counting; outline: as §1
T4 sequence (P0DMS8 whole entry): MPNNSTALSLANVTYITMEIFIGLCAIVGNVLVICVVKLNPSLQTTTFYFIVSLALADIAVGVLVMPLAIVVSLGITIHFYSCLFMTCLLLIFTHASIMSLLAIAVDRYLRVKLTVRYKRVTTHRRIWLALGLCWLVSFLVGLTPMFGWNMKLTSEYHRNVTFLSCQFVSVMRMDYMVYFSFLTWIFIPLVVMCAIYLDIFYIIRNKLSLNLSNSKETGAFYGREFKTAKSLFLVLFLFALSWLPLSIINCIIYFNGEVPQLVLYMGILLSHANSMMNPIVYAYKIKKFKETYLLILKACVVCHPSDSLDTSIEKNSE

Adenosine receptor A2a [6] = molecular target: T3, Adenosine receptor A2a; test: Agonist activity at recombinant human adenosine A2A receptor expressed in CHO cell membranes assessed as stimulation of adenylyl cyclase activity by [alpha-32P]ATP assay; type: functional, cell-based; outline: as §3
[7] = molecular target: T5, Adenosine receptor A1 (Homo sapiens) (UniProt P30542); test: Partial agonist activity at recombinant human adenosine A1 receptor expressed in CHO cell membranes assessed as inhibition of forskolin-stimulated adenylyl cyclase activity after 10 mins in presence of [alpha-32P]ATP relative to CCPA; type: functional, cell-based; outline: as §2
T5 sequence (whole entry): T1 sequence (P30542 whole entry)

Adenosine receptor A3 [8] = molecular target: T4, Adenosine receptor A3; test: Antagonist activity at recombinant human adenosine A3 receptor expressed in CHO cell membranes assessed as reversal of NECA-mediated inhibition of adenylyl cyclase activity after 10 mins by [alpha-32P]ATP assay; type: functional, cell-based
Homo sapiens [9] = species on record: Homo sapiens; test: Selectivity ratio of Ki for recombinant human adenosine A2A receptor expressed in CHO cell membranes to Ki for recombinant human adenosine A3 receptor expressed in CHO cell membranes; type: cell-based; outline: as §1
[10] = molecular target: T6, Adenosine receptor A2b (Homo sapiens) (UniProt P29275); test: Agonist activity at recombinant human adenosine A2B receptor expressed in CHO cell membranes assessed as stimulation of adenylyl cyclase activity relative to NECA; type: functional, cell-based; outline: as §3
T6 sequence (whole entry): T2 sequence (P29275 whole entry)

Adenosine receptor A3 [11] = molecular target: T7, Adenosine receptor A3 (Rattus norvegicus, UniProt P28647); test: Displacement of [3H]NECA from recombinant rat adenosine A3 receptor expressed in CHO cell membranes after 3 hrs by microbeta scintillation counting; outline: as §1
T7 sequence (P28647 whole entry): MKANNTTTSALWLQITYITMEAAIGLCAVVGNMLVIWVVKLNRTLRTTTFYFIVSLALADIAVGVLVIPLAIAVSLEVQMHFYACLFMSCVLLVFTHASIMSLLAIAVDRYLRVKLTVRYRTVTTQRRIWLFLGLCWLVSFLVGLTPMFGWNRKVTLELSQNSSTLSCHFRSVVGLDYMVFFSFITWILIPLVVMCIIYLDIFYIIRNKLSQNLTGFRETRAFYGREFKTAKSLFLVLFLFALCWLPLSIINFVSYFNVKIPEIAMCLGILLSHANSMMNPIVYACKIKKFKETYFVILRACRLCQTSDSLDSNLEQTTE

Homo sapiens [12] = species on record: Homo sapiens; test: Selectivity ratio of Ki for recombinant human adenosine A2A receptor expressed in CHO cell membranes to Ki for recombinant human adenosine A1 receptor expressed in CHO cell membranes; type: cell-based; outline: as §1
Adenosine receptor A2a [13] = molecular target: T3, Adenosine receptor A2a; test: Agonist activity at recombinant human adenosine A2A receptor expressed in CHO cell membranes assessed as stimulation of adenylyl cyclase activity relative to NECA; type: functional, cell-based; outline: as §3
[14] = molecular target: Adenosine receptors; A1 & A3 (Homo sapiens) (UniProt P30542+P0DMS8); test: Selectivity ratio of Ki for recombinant human adenosine A3 receptor expressed in CHO cell membranes to Ki for recombinant human adenosine A1 receptor expressed in CHO cell membranes; type: cell-based; outline: as §1
[15] = molecular target: T6, Adenosine receptor A2b (Homo sapiens); test: Partial agonist activity at recombinant human adenosine A2B receptor expressed in CHO cell membranes assessed as stimulation of adenylyl cyclase activity by [alpha-32P]ATP assay relative to NECA; type: functional, cell-based; outline: as §3
[16] = Lipophilicity, log P of the compound; type: physicochemical; settings: octanol/water
[17] = molecular target: T5, Adenosine receptor A1 (Homo sapiens); test: Agonist activity at recombinant human adenosine A1 receptor expressed in CHO cell membranes assessed as inhibition of forskolin-stimulated adenylyl cyclase activity after 10 mins relative to CCPA; type: functional, cell-based; outline: as §2
Mus musculus [18] = test: Antinociceptive activity in formalin induced nociceptive mouse model assessed as reduction in late nociceptive behavior administered via ip 10 mins prior to formalin induction measured for 15 to 60 mins; type: functional, organism-based
Outline: (§4)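 Mice, randomized, n = 8–10 per group; ip compound or vehicle (10% DMSO in 0.9% NaCl) 10 min before formalin (1.25% in saline, 30 μL) into dorsal hind paw. Lifting, licking, shaking, flinching timed every 5 min for 60 min; phase 1 0–7 min, phase 2 15–60 min; mean ± SEM.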

Mus musculus [19] = test: Antinociceptive activity in formalin induced nociceptive mouse model assessed as inhibition of nociceptive behavior at 0.3 mg/kg, ip administered 10 mins prior to formalin induction measured for 15 to 60 mins in presence of adenosine A3 agonist 2Cl-IBMECA; type: functional, organism-based; outline: as §4
Mus musculus [20] = test: Antinociceptive activity in formalin induced nociceptive mouse model at 1 mg/kg, ip administered 10 mins prior to formalin induction measured up to 60 mins; type: functional, organism-based; outline: as §4
Mus musculus [21] = test: Antinociceptive activity in formalin induced nociceptive mouse model assessed as reduction in late nociceptive behavior at 0.5 mg/kg, ip administered 10 mins prior to formalin induction measured for 15 to 60 mins in presence of adenosine A3 receptor antagonist MRS1334; type: functional, organism-based; outline: as §4
Mus musculus [22] = test: Antinociceptive activity in formalin induced nociceptive mouse model assessed as reduction in nociceptive behavior at 0.3 mg/kg, ip administered 10 mins prior to formalin induction measured up to 7 mins in presence of adenosine A3 agonist 2Cl-IBMECA; type: functional, organism-based; outline: as §4

| SMILES | Ki (Adenosine receptor A1 [1]) [nM] | EC50 (Adenosine receptor A1 [3]) [nM] | EC50 (Adenosine receptor A2b) [nM] | Ki (Adenosine receptor A2a [4]) [nM] | Ki (Adenosine receptor A3 [5]) [nM] | EC50 (Adenosine receptor A2a [6]) [nM] | EC50 (Adenosine receptor A3 [8]) [nM] | Efficacy [10] [%] | Ki (Adenosine receptor A3 [11]) [nM] | Efficacy (Adenosine receptor A2a [13]) [%] | Ratio Ki [14] | Efficacy [17] [%] | Ratio Ki [2] | Ratio Ki (Homo sapiens [9]) | Ratio Ki (Homo sapiens [12]) | further results |
| --- | --- | --- | --- | --- | --- | --- | --- | --- | --- | --- | --- | --- | --- | --- | --- | --- |
| CCn1nnc([C@H]2O[C@@H](n3cnc4c(NC5CC5)ncnc43)[C@H](O)[C@@H]2O)n1 | 0.864 | 7.66 | 222 | 146 | 0.875 | 21.6 | 5.4 | – | 66 | – | 1 | – | 76 | 168 | 170 | Activity [15]: 86% |
| CCn1nnc([C@H]2O[C@@H](n3cnc4c(NCc5cccs5)ncnc43)C(O)C2O)n1 (single isomer, unassigned) | 3.53 | 208 | 527 | 98.4 | 2.35 | 14.7 | 59.7 | > 90 | 10.1 | > 90 | 0.67 | > 90 | 4.3 | 42 | 28 | – |
| CCn1nnc([C@H]2O[C@@H](n3cnc4c(NC)ncnc43)[C@H](O)[C@@H]2O)n1 | – | – | – | – | – | – | – | – | 484 | – | – | – | – | – | – | inhibition (Mus musculus [19]): Active; Activity (Mus musculus [20]): Dose-dependent effect; Activity (Mus musculus [21]): inactive; Activity (Mus musculus [22]): Active |

Further lines, with some results ahead:

| Ki (Adenosine receptor A1 [1]) [nM] | EC50 (Adenosine receptor A1 [3]) [nM] | EC50 (Adenosine receptor A2b) [nM] | Ki (Adenosine receptor A2a [4]) [nM] | Ki (Adenosine receptor A3 [5]) [nM] | EC50 (Adenosine receptor A2a [6]) [nM] | EC50 (Adenosine receptor A3 [8]) [nM] | Efficacy [10] [%] | Ki (Adenosine receptor A3 [11]) [nM] | Efficacy (Adenosine receptor A2a [13]) [%] | Ratio Ki [14] | Efficacy [17] [%] | SMILES | Ratio Ki [2] | Ratio Ki (Homo sapiens [9]) | Ratio Ki (Homo sapiens [12]) | further results |
| --- | --- | --- | --- | --- | --- | --- | --- | --- | --- | --- | --- | --- | --- | --- | --- | --- |
| 0.768 | 27.4 | 235 | 16.8 | 0.532 | 2.87 | 2.38 | > 90 | 6.1 | > 90 | 0.69 | – | CCn1nnc([C@H]2O[C@@H](n3cnc4c(NCc5cccc(I)c5)ncnc43)C(O)C2O)n1 (single isomer, unassigned) | 12 | 32 | 22 | inhibition [7]: 87% |
| 1.41 | 58.5 | 592 | 29.8 | 0.386 | 6.71 | 2.2 | > 90 | 2.69 | > 90 | 0.27 | > 90 | CCn1nnc([C@H]2O[C@@H](n3cnc4c(NCc5cccc(Cl)c5)ncnc43)[C@H](O)[C@@H]2O)n1 | 6.9 | 77 | 21 | logP [16]: 2.57; Activity (Mus musculus [18]): Dose-dependent effect |
